ChEMBL document CHEMBL4354843, “Structure-Based Design of a Potent and Selective Covalent Inhibitor for SRC Kinase That Targets a P-Loop Cysteine” (J Med Chem, 2020)

What was measured:
[1] = test system: MDA-MB-231; experiment: Antiproliferative activity against human MDA-MB-231 cells assessed as reduction in cell viability incubated for 72 hrs by cell-titer glo assay relative to control; assay type: functional
How it was run: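 Cells seeded at 2000 cells/well, dosed next day with a range of concentrations (DMSO 0.2% as control), 72 h exposure, viability read by CellTiter-Glo luminescence. Dose–response curves and GR values derived with the online GR calculator. Two independent experiments, each in technical triplicate.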

[2] = test system: Tyrosine-protein kinase ABL1 (Homo sapiens), P00519 [E255K]; experiment: Binding affinity to human phosphorylated ABL1 E255K mutant (S229 to K512 residues) expressed in mammalian expression system assessed as residual binding level at 1 uM by Kinomescan method relative to control
How it was run: (§1)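 KinomeScan active site-directed competition binding panel (468 kinases), compound tested at 1 μM. Result expressed as remaining kinase signal versus DMSO control (percent of control).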

[3] = target: Ankyrin repeat and protein kinase domain-containing protein 1 (Homo sapiens) (UniProt Q8NFD2); experiment: Binding affinity to wild-type human partial length ANKK1 (M1 to A305 residues) expressed in mammalian expression system assessed as residual binding level at 1 uM by Kinomescan method relative to control
How it was run: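 KinomeScan, an active site-directed competition binding panel of 468 kinases. The test compound was at 1 μM. The readout is remaining kinase binding as a percentage of the DMSO control. Scores above 35% were treated as weak binding and not listed.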

[4] = target: Bone morphogenetic protein receptor type-1B (Homo sapiens) (UniProt O00238); experiment: Binding affinity to wild-type human partial length BMPR1B (D178 to L502 residues) expressed in mammalian expression system assessed as residual binding level at 1 uM by Kinomescan method relative to control
[5] = target: Cyclin-dependent kinase-like 5 (Homo sapiens) (UniProt O76039); experiment: Binding affinity to wild-type human partial length CDKL5 (M1 to S337 residues) expressed in mammalian expression system assessed as residual binding level at 1 uM by Kinomescan method relative to control
[6] = test system: Epidermal growth factor receptor (Homo sapiens), P00533 [L861Q]; experiment: Binding affinity to human partial length EGFR L861Q mutant (R669 to V1011 residues) expressed in bacterial expression system assessed as residual binding level at 1 uM by Kinomescan method relative to control; how it was run: as §1
[7] = target: Receptor tyrosine-protein kinase erbB-4 (Homo sapiens) (UniProt Q15303); experiment: Binding affinity to wild-type human partial length ERBB4 (L690 to K994 residues) expressed in bacterial expression system assessed as residual binding level at 1 uM by Kinomescan method relative to control
How it was run: (§2)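 Active-site-directed competition binding panel of 468 kinases (KinomeScan), compound at 1 μM. The read-out is kinase remaining bound, given as a percentage of the DMSO control. […]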

[8] = test system: Fibroblast growth factor receptor 3 (Homo sapiens), P22607 [G697C]; experiment: Binding affinity to human partial length FGFR3 G697C mutant (R442 to S771 residues) expressed in bacterial expression system assessed as residual binding level at 1 uM by Kinomescan method relative to control; how it was run: as §1
[9] = target: Tyrosine-protein kinase FRK (Homo sapiens) (UniProt P42685); experiment: Binding affinity to wild-type human partial length FRK (A215 to F503 residues) expressed in bacterial expression system assessed as residual binding level at 1 uM by Kinomescan method relative to control; how it was run: as §2
[10] = target: Hormonally up-regulated neu tumor-associated kinase (Homo sapiens) (UniProt P57058); experiment: Binding affinity to wild-type human partial length HUNK (A31 to K354 residues) expressed in bacterial expression system assessed as residual binding level at 1 uM by Kinomescan method relative to control
[11] = target: Inhibitor of nuclear factor kappa-B kinase subunit epsilon (Homo sapiens) (UniProt Q14164); experiment: Binding affinity to wild-type human full length IKK-epsilon (M1 to V716 residues) expressed in mammalian expression system assessed as residual binding level at 1 uM by Kinomescan method relative to control
How it was run: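 Active-site-directed KinomeScan competition binding panel covering 468 kinases, compound tested at 1 μM. Each readout is the kinase signal remaining with compound, expressed as a percentage of the DMSO control. […]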

[12] = target: Mitogen-activated protein kinase kinase kinase 2 (Homo sapiens) (UniProt Q9Y2U5); experiment: Binding affinity to wild-type human partial length MAP3K2 (S315 to H619 residues) expressed in mammalian expression system assessed as residual binding level at 1 uM by Kinomescan method relative to control; how it was run: as §2
[13] = target: MAP kinase-activated protein kinase 2 (Homo sapiens) (UniProt P49137); experiment: Binding affinity to wild-type human partial length MAPKAPK2 (V48 to D345 residues) expressed in bacterial expression system assessed as residual binding level at 1 uM by Kinomescan method relative to control
[14] = target: Tyrosine-protein kinase Mer (Homo sapiens) (UniProt Q12866); experiment: Binding affinity to wild-type human partial length MERTK (R557 to L884 residues) expressed in bacterial expression system assessed as residual binding level at 1 uM by Kinomescan method relative to control
[15] = target: Misshapen-like kinase 1 (Homo sapiens) (UniProt Q8N4C8); experiment: Binding affinity to wild-type human partial length MINK (M1 to K312 residues) expressed in mammalian expression system assessed as residual binding level at 1 uM by Kinomescan method relative to control; how it was run: as §2
[16] = target: Myosin light chain kinase 2, skeletal/cardiac muscle (Homo sapiens) (UniProt Q9H1R3); experiment: Binding affinity to wild-type human partial length MYLK2 (D258 to K570 residues) expressed in bacterial expression system assessed as residual binding level at 1 uM by Kinomescan method relative to control
[17] = target: Cyclin-dependent kinase 17 (Homo sapiens) (UniProt Q00537); experiment: Binding affinity to wild-type human full length PCTK2 (M1 to F523 residues) expressed in bacterial expression system assessed as residual binding level at 1 uM by Kinomescan method relative to control
How it was run: (§3)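 Active-site-directed competition binding panel (KinomeScan) covering 468 kinases. Test agent was screened at 1 μM. The read-out is the remaining kinase signal expressed relative to a DMSO control. Scores above 35%, taken as weak binding, were not reported.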

[18] = target: Protein-tyrosine kinase 2-beta (Homo sapiens) (UniProt Q14289); experiment: Binding affinity to wild-type human full length PYK2 (M1 to E967 residues) expressed in bacterial expression system assessed as residual binding level at 1 uM by Kinomescan method relative to control; how it was run: as §3
[19] = target: STE20-like serine/threonine-protein kinase (Homo sapiens) (UniProt Q9H2G2); experiment: Binding affinity to wild-type human partial length SLK (S14 to A307 residues) expressed in bacterial expression system assessed as residual binding level at 1 uM by Kinomescan method relative to control
[20] = target: Mitogen-activated protein kinase kinase kinase 12 (DLK) (Homo sapiens) (UniProt Q12852); experiment: Binding affinity to wild-type human full length DLK (M1 to P859 residues) expressed in mammalian expression system assessed as residual binding level at 1 uM by Kinomescan method relative to control
Sequence of Mitogen-activated protein kinase kinase kinase 12 (DLK) (Homo sapiens) (Q12852 whole entry, looked up, the tested form may be a part): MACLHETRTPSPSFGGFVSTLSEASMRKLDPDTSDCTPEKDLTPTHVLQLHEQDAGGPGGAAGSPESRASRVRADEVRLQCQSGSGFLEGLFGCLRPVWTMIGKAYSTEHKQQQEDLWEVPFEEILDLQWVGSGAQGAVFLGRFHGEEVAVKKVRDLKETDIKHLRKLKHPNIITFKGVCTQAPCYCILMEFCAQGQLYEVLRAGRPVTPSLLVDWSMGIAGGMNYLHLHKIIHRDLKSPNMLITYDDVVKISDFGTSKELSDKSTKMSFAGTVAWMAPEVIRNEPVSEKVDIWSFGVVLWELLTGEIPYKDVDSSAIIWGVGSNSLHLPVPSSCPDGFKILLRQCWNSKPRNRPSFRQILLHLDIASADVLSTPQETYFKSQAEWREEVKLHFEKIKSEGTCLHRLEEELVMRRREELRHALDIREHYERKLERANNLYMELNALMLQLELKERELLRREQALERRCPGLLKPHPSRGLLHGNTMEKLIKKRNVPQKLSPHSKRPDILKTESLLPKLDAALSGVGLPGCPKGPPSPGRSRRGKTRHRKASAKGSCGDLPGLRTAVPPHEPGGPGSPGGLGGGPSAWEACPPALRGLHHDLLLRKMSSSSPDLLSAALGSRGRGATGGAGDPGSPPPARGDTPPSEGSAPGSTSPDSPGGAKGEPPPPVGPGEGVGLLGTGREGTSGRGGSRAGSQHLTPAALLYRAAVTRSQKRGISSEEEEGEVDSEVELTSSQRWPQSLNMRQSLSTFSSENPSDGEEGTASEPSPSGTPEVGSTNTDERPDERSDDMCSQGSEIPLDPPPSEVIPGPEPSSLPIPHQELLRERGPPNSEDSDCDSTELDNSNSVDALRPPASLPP

Sequence of Fibroblast growth factor receptor 3 (Homo sapiens), P22607 [G697C] (P22607 whole entry G697C, the tested form may be a part): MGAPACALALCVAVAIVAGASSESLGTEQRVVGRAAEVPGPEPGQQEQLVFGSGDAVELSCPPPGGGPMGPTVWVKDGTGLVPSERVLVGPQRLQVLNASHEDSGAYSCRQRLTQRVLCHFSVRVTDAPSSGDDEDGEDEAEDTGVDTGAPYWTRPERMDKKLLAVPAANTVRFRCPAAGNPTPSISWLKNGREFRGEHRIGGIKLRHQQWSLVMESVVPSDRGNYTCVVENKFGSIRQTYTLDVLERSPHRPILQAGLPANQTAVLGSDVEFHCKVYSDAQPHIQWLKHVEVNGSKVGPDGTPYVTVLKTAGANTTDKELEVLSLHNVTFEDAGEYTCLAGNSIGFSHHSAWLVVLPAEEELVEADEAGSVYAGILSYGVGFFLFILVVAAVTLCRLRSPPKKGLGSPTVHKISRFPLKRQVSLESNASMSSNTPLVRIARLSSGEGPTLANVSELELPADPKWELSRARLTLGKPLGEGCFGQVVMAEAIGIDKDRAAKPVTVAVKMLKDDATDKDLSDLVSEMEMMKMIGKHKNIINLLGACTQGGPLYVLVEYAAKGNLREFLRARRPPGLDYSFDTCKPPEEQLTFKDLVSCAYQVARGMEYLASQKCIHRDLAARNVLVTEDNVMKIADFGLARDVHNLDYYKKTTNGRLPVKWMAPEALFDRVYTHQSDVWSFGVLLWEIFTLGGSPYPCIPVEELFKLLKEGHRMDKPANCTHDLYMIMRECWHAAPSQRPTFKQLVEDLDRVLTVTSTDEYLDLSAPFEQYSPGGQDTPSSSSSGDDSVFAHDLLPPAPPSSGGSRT
Sequence of Myosin light chain kinase 2, skeletal/cardiac muscle (Homo sapiens) (Q9H1R3 whole entry, the tested form may be a part): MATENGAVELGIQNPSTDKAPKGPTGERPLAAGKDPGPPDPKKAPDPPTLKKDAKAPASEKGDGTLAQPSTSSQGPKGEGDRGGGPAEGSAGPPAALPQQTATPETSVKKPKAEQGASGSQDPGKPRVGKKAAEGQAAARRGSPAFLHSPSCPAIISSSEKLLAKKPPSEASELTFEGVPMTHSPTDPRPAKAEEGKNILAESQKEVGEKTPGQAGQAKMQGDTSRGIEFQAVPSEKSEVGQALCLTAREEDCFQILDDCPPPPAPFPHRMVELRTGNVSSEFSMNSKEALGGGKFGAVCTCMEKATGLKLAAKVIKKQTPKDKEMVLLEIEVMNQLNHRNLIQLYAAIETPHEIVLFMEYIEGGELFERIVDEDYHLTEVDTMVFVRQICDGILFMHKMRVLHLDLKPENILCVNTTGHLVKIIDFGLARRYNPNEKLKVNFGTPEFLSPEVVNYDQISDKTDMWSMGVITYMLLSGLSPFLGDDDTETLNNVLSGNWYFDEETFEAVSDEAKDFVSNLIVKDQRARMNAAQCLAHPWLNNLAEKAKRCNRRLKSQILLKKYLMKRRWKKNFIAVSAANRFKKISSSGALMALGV
Sequence of Tyrosine-protein kinase FRK (Homo sapiens) (P42685 whole entry, the tested form may be a part): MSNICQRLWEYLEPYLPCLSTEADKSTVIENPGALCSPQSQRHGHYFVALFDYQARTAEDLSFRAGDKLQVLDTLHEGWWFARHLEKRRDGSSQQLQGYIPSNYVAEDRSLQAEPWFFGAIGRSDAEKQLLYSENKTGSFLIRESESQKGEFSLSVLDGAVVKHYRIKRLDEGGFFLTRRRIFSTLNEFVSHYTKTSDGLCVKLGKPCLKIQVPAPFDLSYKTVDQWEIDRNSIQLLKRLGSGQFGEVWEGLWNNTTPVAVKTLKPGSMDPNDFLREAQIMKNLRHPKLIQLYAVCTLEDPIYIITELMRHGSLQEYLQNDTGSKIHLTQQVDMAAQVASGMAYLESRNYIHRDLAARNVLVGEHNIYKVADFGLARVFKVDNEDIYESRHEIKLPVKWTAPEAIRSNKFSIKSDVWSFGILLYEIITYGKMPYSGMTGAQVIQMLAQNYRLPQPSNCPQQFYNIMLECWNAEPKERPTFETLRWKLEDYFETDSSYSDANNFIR
Sequence of Cyclin-dependent kinase-like 5 (Homo sapiens) (O76039 whole entry, the tested form may be a part): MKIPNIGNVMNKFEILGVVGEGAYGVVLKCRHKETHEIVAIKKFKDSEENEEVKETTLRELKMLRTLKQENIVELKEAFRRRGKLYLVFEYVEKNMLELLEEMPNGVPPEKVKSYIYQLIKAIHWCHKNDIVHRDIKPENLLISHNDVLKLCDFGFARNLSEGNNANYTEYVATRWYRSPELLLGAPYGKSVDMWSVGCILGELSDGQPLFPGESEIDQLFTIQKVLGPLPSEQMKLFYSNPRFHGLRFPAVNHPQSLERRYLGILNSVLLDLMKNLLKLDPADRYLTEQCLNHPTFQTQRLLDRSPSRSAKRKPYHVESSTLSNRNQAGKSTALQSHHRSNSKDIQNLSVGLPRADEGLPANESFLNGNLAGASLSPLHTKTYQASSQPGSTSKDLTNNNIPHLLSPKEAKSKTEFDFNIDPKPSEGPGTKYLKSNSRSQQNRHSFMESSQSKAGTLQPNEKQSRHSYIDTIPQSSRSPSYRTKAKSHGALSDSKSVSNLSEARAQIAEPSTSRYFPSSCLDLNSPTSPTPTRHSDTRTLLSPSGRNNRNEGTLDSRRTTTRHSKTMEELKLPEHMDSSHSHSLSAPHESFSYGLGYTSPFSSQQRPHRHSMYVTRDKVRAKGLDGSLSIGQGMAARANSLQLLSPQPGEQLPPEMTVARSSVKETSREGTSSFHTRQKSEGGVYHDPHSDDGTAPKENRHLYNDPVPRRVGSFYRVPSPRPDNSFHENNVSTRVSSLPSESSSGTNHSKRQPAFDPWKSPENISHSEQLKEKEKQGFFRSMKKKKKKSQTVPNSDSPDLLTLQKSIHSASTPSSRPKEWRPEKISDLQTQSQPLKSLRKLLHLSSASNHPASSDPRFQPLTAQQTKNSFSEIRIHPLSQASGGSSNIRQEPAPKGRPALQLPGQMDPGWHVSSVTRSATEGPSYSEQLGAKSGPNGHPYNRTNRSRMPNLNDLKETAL
Sequence of Misshapen-like kinase 1 (Homo sapiens) (Q8N4C8 whole entry, looked up, the tested form may be a part): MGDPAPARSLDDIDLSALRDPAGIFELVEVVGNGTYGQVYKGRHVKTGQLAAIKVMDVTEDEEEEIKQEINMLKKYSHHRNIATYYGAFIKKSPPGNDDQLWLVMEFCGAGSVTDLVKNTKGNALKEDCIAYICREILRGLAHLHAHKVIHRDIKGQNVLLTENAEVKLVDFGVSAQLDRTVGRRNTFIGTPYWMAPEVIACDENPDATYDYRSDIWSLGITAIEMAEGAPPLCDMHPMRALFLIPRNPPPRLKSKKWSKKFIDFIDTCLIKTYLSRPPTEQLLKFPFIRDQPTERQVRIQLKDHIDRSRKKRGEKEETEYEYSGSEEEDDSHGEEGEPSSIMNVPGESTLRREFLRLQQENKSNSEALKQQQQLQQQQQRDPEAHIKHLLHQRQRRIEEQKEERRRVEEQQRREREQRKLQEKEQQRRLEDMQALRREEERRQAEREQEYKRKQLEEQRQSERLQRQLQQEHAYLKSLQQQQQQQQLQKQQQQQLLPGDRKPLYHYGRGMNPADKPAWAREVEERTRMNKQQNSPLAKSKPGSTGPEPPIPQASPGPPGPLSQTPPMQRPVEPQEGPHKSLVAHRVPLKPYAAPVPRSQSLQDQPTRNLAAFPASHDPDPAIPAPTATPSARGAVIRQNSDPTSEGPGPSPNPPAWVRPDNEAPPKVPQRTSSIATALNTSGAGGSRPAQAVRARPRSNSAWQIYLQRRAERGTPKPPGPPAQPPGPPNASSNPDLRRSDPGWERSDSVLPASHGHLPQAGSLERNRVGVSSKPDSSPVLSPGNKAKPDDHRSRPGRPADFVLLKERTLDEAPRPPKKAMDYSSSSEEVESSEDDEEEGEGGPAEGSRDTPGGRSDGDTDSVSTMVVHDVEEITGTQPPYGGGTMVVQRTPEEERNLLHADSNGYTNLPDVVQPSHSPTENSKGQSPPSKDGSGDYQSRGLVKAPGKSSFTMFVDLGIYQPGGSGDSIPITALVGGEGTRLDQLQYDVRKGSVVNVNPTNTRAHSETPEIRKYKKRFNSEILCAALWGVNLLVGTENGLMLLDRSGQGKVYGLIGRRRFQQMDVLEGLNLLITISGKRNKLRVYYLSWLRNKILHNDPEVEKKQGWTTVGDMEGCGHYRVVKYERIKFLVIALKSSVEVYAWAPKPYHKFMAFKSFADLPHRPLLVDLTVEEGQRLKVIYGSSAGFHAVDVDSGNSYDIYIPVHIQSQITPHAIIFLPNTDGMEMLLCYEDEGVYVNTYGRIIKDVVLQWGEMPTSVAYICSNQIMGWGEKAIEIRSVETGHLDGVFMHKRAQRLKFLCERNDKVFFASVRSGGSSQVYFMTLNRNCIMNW

Work on C=CC(=O)Nc1ccccc1Nc1nc(Nc2ccc(N3CCN(C)CC3)cc2)ncc1C(=O)Nc1c(C)cccc1Cl yielded an Emax [1] of -0.4, an Activity [2] of 0.15% and an Activity [3] of 98%. It also gave an Activity [4] of 100%, an Activity [5] of 100% and an Activity [6] of 55%. For the same molecule, the Activity [7] was 6.6%, the Activity [8] was 100% and the Activity [9] was 5.1%. The Activity [10] was 100%, the Activity [11] was 100% and the Activity [12] was 94%. It also gave an Activity [13] of 100%, an Activity [14] of 95% and an Activity [15] of 81%. It also gave an Activity [16] of 100%, an Activity [17] of 100% and an Activity [18] of 100%. It also gave an Activity [19] of 100% and an Activity [20] of 97%.
